Active and inactive are the calls of the source.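 The calls were made as follows, unless noted: active = Her2 level under about 52% in both replicate screens, with viability over 70% of control (limit read from the data); inconclusive = Her2 under the limit in one screen only, or viability under 70%; inactive = Her2 level above the set limit.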
Key:
[1] = Her2 expression decrease, cell viability multiplex – SKBR3 breast tumor cells, AlphaScreen, ATP viability, primary screen (AID 461); details: SKBR3 Her2 protein level, 18-24 h, measured here: SKBR3 viability, ATP luminescence, at 10 µM;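 as to Her2 level: lower value means less Her2 protein in the cells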;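 as to viability: percent of carrier control wells set as 100% viability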
[2] = target: Receptor tyrosine-protein kinase erbB-2 (Homo sapiens) (UniProt P04626); assay: as above; details: 18-24 h, at 10 µM, stronger effect = lower value
[3] = reduced viability of SK-BR-3 breast cancer cells – cell-based, 24 h, human, pilot screen (AID 572;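 active = viability at or below 10% of carrier control in both of two separate runs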;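 also: compound exposure lasted between 18 and 24 h rather than exactly 24 h; 100% = carrier-treated control wells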); details: SK-BR-3 viability, CellTiter-Glo luminescence, at 10 µM, stronger effect = lower value
[4] = HUVEC growth inhibition – cell-based, human, primary screen (AID 575;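 active = viability at or below 30% in both replicate assays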;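 also: 100% = median of untreated cell wells with 0.1% DMSO on each plate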); details: HUVEC proliferation, CellTiter-Glo luminescence, 72 h; at 10 µM; stronger effect = lower value
In short: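 Timing: 72 h treatment at 37 °C; material: HUVEC primary cells; technique: CellTiter-Glo luminescence measuring cellular ATP; controls: vehicle and MePR control wells; measure: percent of median DMSO-control luminescence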

[5] = H69AR cell proliferation blockers – human, duplicate replicates, primary screen (AID 580;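 active = viability at or under a set limit in both replicates, limit being median viability minus 3 SD, cut at about 48% in these data, passing the limit was not always enough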;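 also: 100% = mean luminescence of untreated wells and 0% = no signal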); details: H69AR lung tumor cells viability, ATP luminescence, 72 h; at 10 µM; stronger effect = lower value
[6] = MRP1 drug-resistance reversers in H69AR cells – cell-based, doxorubicin co-treatment, pilot screen (AID 601;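 active = viability loss from added drug above about 55%, and viability with drug at most 40%, in both replicates, limit read from the data, passing the limit was not always enough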); details: CellTiter-Glo, 72 h, at 10 µM; for differential viability (reversal): stronger effect = higher value
[7] = yeast transport mutant growth inhibition pilot in 384-well plates, post-Golgi transport modulator project (AID 636; in the data active = inhibition above about 31%); details: absorbance 615 nm, about 18 h, stronger effect = higher value
[8] = growth suppression of yeast trafficking mutant, preliminary HTS, modulators of trafficking downstream of Golgi apparatus project, 1536-format plate, OD 615 nm (AID 637; in the data active = inhibition above about 30%); details: yeast transport mutant growth, absorbance 615 nm, 18 h; stronger effect = higher value
[9] = H69AR cells + 2 uM doxorubicin, measured here: viability with 2 uM doxorubicin, stronger effect = lower value
[10] = H69AR cells, compound alone cytotoxicity

Chain of Receptor tyrosine-protein kinase erbB-2 (Homo sapiens) (P04626 whole entry, looked up): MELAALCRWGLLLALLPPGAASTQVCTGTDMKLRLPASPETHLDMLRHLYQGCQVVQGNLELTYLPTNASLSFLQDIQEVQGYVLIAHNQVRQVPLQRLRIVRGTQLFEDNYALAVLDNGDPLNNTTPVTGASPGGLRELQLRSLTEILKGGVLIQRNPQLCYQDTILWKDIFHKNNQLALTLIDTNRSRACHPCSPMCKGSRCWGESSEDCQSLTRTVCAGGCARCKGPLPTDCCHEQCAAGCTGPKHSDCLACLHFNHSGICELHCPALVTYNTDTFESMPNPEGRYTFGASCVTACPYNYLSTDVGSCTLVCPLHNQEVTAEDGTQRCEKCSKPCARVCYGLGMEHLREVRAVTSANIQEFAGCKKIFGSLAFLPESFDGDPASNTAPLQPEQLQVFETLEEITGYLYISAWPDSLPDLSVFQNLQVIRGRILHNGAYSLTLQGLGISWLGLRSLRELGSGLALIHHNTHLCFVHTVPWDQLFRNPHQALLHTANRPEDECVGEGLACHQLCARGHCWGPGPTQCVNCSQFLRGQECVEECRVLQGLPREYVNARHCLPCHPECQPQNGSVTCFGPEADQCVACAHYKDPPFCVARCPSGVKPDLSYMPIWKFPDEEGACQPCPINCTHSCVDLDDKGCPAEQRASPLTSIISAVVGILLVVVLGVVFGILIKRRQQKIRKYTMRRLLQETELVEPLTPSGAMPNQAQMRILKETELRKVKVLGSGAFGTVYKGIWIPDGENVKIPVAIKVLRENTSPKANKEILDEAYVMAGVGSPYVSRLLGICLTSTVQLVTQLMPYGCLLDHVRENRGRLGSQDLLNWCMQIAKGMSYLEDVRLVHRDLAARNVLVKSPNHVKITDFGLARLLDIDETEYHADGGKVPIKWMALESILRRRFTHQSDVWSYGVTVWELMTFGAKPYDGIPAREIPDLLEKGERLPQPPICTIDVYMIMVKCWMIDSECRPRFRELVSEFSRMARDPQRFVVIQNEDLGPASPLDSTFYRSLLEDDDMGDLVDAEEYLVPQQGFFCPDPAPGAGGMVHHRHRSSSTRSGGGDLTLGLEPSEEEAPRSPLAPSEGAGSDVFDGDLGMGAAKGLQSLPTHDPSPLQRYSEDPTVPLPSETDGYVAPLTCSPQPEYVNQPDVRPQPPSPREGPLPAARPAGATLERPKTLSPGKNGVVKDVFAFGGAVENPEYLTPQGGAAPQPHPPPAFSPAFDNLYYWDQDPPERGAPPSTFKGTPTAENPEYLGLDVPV

Row | SMILES | viability [1] [%] | Her2 level [2] | viability [3] | viability [4] | viability [5] | differential viability (reversal) ([6]; H69AR cells + 2 uM doxorubicin) | viability [6, 9] [%] | viability [6, 10] [%] | inhibition [7] | inhibition [8]
1 | Nn1c(SCc2csc(-c3ccccc3)n2)nnc1-c1cccs1 | 83 | 82.5% (inactive) | 83% (inactive) | 85.2% (inactive) | 97.3% (inactive) | 6.11% (inactive) | 91.2 | 97.3 | -9.05% (inactive) | 5.25% (inactive)
2 | COc1ccc(S(=O)(=O)NCC(=O)N(CC(=O)NCC2CCCO2)c2ccccc2C)cc1 (stereo not given) | 123 | 82% (inactive) | 123% (inactive) | 107% (inactive) | 83.4% (inactive) | 7.01% (inactive) | 76.4 | 83.4 | -3.73% (inactive) | -0.32% (inactive)
3 | O=C(NCc1cccnc1)c1ccc(=O)oc1 | 89.5 | 90% (inactive) | 89.5% (inactive) | 106% (inactive) | 83.4% (inactive) | -4.97% (inactive) | 88.3 | 83.4 | -5.81% (inactive) | -5.33% (inactive)
4 | Cc1nn(-c2ccc(F)cc2)c2sc(C(=O)O)cc12 | 99 | 103% (inactive) | 99% (inactive) | 72.9% (inactive) | 89.8% (inactive) | 5.49% (inactive) | 84.3 | 89.8 | 0% (inactive) | 1.64% (inactive)
5 | COc1ccc(-n2c(Cc3cccn3C)nnc2SCC(=O)Nc2cccc(C)c2C)cc1 | 88.5 | 97% (inactive) | 88.5% (inactive) | 91.4% (inactive) | 93.8% (inactive) | -2.92% (inactive) | 96.7 | 93.8 | -0.64% (inactive) | -6.67% (inactive)
6 | Cc1nc2ccc(S(=O)(=O)NCC(=O)O)cc2s1 | 102 | 100% (inactive) | 102% (inactive) | 110% (inactive) | 107% (inactive) | 5.9% (inactive) | 101 | 107 | -1.84% (inactive) | -6.19% (inactive)
7 | CCCCOc1ccc(NC(=O)Cn2c(=O)ccc3c(C)cc(C)nc32)cc1 | 102 | 104% (inactive) | 102% (inactive) | 94.1% (inactive) | 91.2% (inactive) | 11.8% (inactive) | 79.5 | 91.2 | -3.55% (inactive) | -1.45% (inactive)
8 | Cn1cc(Br)c(C(=O)NC2CCCCC2)n1 | 102 | 112% (inactive) | 102% (inactive) | 96.7% (inactive) | 94.3% (inactive) | 3.45% (inactive) | 90.9 | 94.3 | 3.33% (inactive) | 0.79% (inactive)
9 | Cc1ccccc1N1C(N)=NC(N)=NC1(C)C | 107 | 84% (inactive) | 107% (inactive) | 98.3% (inactive) | 90.6% (inactive) | -0.97% (inactive) | 91.5 | 90.6 | -3.9% (inactive) | -3.17% (inactive)
10 | COCCn1c(SCC(=O)c2ccccc2)nc2c(c1=O)SC(C)C2 (stereo not given) | 108 | 106% (inactive) | 108% (inactive) | 98.9% (inactive) | 79.7% (inactive) | 27.6% (inactive) | 52.1 | 79.7 | -5.2% (inactive) | 3.44% (inactive)
11 | CCN1CCN(Cc2ccc(NC(=O)Nc3ccc(SC)cc3)cc2)CC1 | 97.5 | 82.5% (inactive) | 97.5% (inactive) | 62% (inactive) | 98.4% (inactive) | 18.2% (inactive) | 80.1 | 98.4 | -4.93% (inactive) | 1.94% (inactive)
12 | O=C(Nc1nccs1)c1ccc(COc2ccccc2Br)o1 | 118 | 91.5% (inactive) | 118% (inactive) | 50.3% (inactive) | 80.9% (inactive) | -2.83% (inactive) | 83.7 | 80.9 | -2.27% (inactive) | -7.26% (inactive)
13 | CN(C)c1ccc(/C=C/c2ccncc2)cc1 | 96 | 152% (inactive) | 96% (inactive) | 89.9% (inactive) | 90.5% (inactive) | 0.41% (inactive) | 90.1 | 90.5 | 3.03% (inactive) | 4% (inactive)
14 | Cc1ccccc1CN1CCNC1=O | 114 | 80% (inactive) | 114% (inactive) | 88.3% (inactive) | 90.8% (inactive) | 8.97% (inactive) | 81.9 | 90.8 | -3.16% (inactive) | 6.61% (inactive)
15 | O=C(NC1CCCC1)C1CC1c1ccccc1 (stereo not given) | 100 | 102% (inactive) | 100% (inactive) | 93.9% (inactive) | 98.3% (inactive) | -2.33% (inactive) | 101 | 98.3 | -6.13% (inactive) | 1.15% (inactive)
16 | COC(=O)Nc1ccc(C)cc1NC(=O)OC | 86.5 | 102% (inactive) | 86.5% (inactive) | 96.4% (inactive) | 107% (inactive) | 7.78% (inactive) | 99.5 | 107 | 0.67% (inactive) | -6.61% (inactive)
17 | CCN(CCCNC(=O)C1CCCN(S(=O)(=O)c2cnc[nH]2)C1)c1ccccc1 (stereo not given) | 94 | 93% (inactive) | 94% (inactive) | 104% (inactive) | 94.8% (inactive) | 6.6% (inactive) | 88.2 | 94.8 | -1.87% (inactive) | -1.64% (inactive)
18 | Cn1cc(C(=O)c2ccc(F)cc2)cc1-c1nc2ccccc2n1C | 91 | 65% (inactive) | 91% (inactive) | 76% (inactive) | 102% (inactive) | 10% (inactive) | 92 | 102 | -0.4% (inactive) | 1.64% (inactive)
19 | O=C(Nc1ccc(CN2CCCCC2)cc1)c1ccc2c(c1)OCO2 | 80.5 | 75% (inactive) | 80.5% (inactive) | 98.8% (inactive) | 91.6% (inactive) | 11.9% (inactive) | 79.7 | 91.6 | -2.5% (inactive) | -4.44% (inactive)
20 | COc1ccc2c(c1OC)C(=O)OC2Nn1cncn1 (stereo not given) | 95.5 | 96.5% (inactive) | 95.5% (inactive) | 109% (inactive) | 103% (inactive) | 3.5% (inactive) | 99.3 | 103 | -4.08% (inactive) | 0.33% (inactive)
21 | COc1ccc(/C(O)=C2/C(=O)C(=O)N(CCCN(C)C)C2c2ccco2)cc1Cl (stereo not given) | 104 | 98.5% (inactive) | 104% (inactive) | 120% (inactive) | 95.8% (inactive) | 7.21% (inactive) | 88.6 | 95.8 | -6.62% (inactive) | -10.7% (inactive)
22 | COC(=O)c1sc(S(=O)(=O)Nc2ccc3cn[nH]c3c2)c(C(=O)OC)c1C | 97 | 93.5% (inactive) | 97% (inactive) | 77.6% (inactive) | 78.2% (inactive) | -12.4% (inactive) | 90.6 | 78.2 | -2.5% (inactive) | -6.55% (inactive)
23 | CC(=O)OC1c2ccccc2C(=O)N1c1ccccc1C (stereo not given) | 100 | 106% (inactive) | 100% (inactive) | 99.9% (inactive) | 105% (inactive) | 14.2% (inactive) | 91.2 | 105 | 0.64% (inactive) | 0.83% (inactive)
24 | CN(C)S(=O)(=O)c1ccc(C(=O)NCc2cccs2)cc1 | 82 | 87% (inactive) | 82% (inactive) | 101% (inactive) | 101% (inactive) | 8.48% (inactive) | 92.8 | 101 | -4.05% (inactive) | 3.81% (inactive)
25 | CC(C)(C)C(=O)N=C1SC2CS(=O)(=O)CC2N1c1ccc2c(c1)OCO2 (stereo not given) | 88 | 110% (inactive) | 88% (inactive) | 104% (inactive) | 106% (inactive) | 10.5% (inactive) | 95.7 | 106 | 0.79% (inactive) | -7.82% (inactive)
26 | COc1cccc(-c2cc(C(=O)NCc3ccc(Cl)cc3)no2)c1 | 84 | 94% (inactive) | 84% (inactive) | 97% (inactive) | 89.3% (inactive) | 5.11% (inactive) | 84.2 | 89.3 | -6.62% (inactive) | 0.82% (inactive)
27 | Cc1cc(NC(=O)Cn2cnc3c(cnn3C(C)(C)C)c2=O)no1 | 91.5 | 100% (inactive) | 91.5% (inactive) | 102% (inactive) | 91.9% (inactive) | 2.12% (inactive) | 89.8 | 91.9 | 0.66% (inactive) | -5.16% (inactive)
28 | Cc1ncoc1C(=O)Nc1ccccc1C(N)=O | 104 | 101% (inactive) | 104% (inactive) | 106% (inactive) | 102% (inactive) | 16.3% (inactive) | 85.5 | 102 | -6.08% (inactive) | -1% (inactive)
29 | COc1ccc(OC)c(-c2nnc(SCC(=O)NC3CCCCC3)o2)c1 | 93.5 | 99.5% (inactive) | 93.5% (inactive) | 96.2% (inactive) | 98.5% (inactive) | 6.21% (inactive) | 92.2 | 98.5 | 0% (inactive) | -13.4% (inactive)
